Screening data from PubChem.
This is a sample that favours compounds with a hit; in the whole collection about 3.1% have one here.
KCNQ1 inh: inhibitors of human KCNQ1 potassium channel. P51787. CHO-K1 KCNQ1, FluxOR thallium flux fluorescence; hits give high values. B-score at 10 µM. 310,000 tested, 1.3% active. AID 2642;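 active = compounds whose thallium flux B-score, printed positive for inhibition, exceeds three library SD while starting fluorescence stays within three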;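 note: channel opened by potassium depolarization with thallium stimulus after 20 min compound exposure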
KCNK3 block: human KCNK3 channel inhibition, primary screen. CHO-KCNK3 thallium flux, FluxOR fluorescence; hits give low values. B-score at 10 µM. 340,000 tested, 0.84% active;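 active = B-score under library mean minus 4 SD, starting fluorescence ratio at most library mean plus 5 SD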;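 note: more negative B-score means stronger inhibition of thallium flux through KCNK3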
KCNK9 block: blocks the human KCNK9 two-pore domain potassium channel; Q9NPC2; 310,000 tested, 1.2% active; HEK293 KCNK9, FluxOR thallium flux fluorescence; hits give low values; B-score at 10 µM;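 active = ratio B-score over 3 SD below the library mean, with starting fluorescence within 5 SD of its mean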;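 note: negative B-score means less thallium flux so channel inhibition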
KCNQ1 pot: potentiators or activators of human KCNQ1 potassium channel | AID 2648 | B-score at 10 µM | 310,000 tested, 0.35% active | P51787 | CHO-K1 KCNQ1, thallium flux FluxOR fluorescence; hits give high values;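 active = fluorescence ratio B-score, a plate-corrected score, at least three library SD, with initial intensity B-score within 5 SD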
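Schedule – 37 °C overnight plating, 90-min dark dye load, 20-min compound pretreatment · System – stable KCNQ1 CHO-K1 line · Probe or stimulus – thallium- and potassium-containing depolarizing buffer · Measured by – kinetic FluxOR fluorescence, 10 s baseline plus 110 s post-stimulus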
hERG rescue: shields human hERG channel from block by proarrhythmic agents | 310,000 tested, 0.51% active | CHO-hERG, FluxOR thallium flux, dofetilide IC70 present | AID 1511 | Q12809 | activation (rescue from dofetilide block), less the hit threshold, % at 10 µM;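 active = activation above the mean of controls blocked by dofetilide plus 5 SD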;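 note: thallium influx through hERG after potassium depolarization seen as dye fluorescence rise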
KCNK9 inh conf: confirmation of human KCNK9 potassium channel inhibitors | shares compounds with KCNK9 block | HEK293 KCNK9 cells, FluxOR thallium flux fluorescence | inhibition, % at 10 µM | 4,900 tested, 43% active;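 active = thallium signal inhibited by more than 5 SD of the compound-free buffer control wells, on both duplicate plates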;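 note: 0% = assay buffer control wells without compound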
Kir2-1 spec: selectivity of KCNK9 modulators against mouse Kir2.1; 4,900 tested, 4% active; shares compounds with KCNK9 block; Kir2.1 cells, FluxOR thallium flux fluorescence; inhibition, % at 10 µM;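 active = thallium signal drop more than 5 SD beyond the mean of the no-compound control wells, seen in both duplicate plates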;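 note: signal is fluorescence rise after thallium addition divided by baseline fluorescence; plate controls were assay buffer only for no effect and full block by chlorpromazine control for full effect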
Target sequence (P35561 whole entry, looked up): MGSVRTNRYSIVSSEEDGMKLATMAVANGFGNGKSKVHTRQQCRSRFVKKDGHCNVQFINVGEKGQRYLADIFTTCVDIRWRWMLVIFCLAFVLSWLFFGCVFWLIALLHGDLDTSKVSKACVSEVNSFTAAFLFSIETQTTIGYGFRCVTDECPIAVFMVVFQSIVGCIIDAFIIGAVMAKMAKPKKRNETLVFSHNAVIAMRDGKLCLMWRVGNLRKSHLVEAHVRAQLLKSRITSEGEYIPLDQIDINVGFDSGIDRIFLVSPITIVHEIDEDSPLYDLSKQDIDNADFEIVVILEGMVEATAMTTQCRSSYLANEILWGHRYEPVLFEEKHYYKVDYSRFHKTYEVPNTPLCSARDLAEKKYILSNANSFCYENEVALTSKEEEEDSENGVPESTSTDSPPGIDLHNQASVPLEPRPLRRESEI
HEK293 Tl ctr: second counter-screen for KCNK9 modulators: effect in non-induced cells. inhibition, % at 10 µM. shares compounds with KCNK9 block. AID 492997. non-induced KCNK9-HEK293, FluxOR thallium flux. 4,900 tested, 40% active;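 active = thallium signal drop beyond 5 SD of the untreated control mean, on both duplicate plates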;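 note: plate controls were buffer only IC0 wells for no effect and SID17386958 at its maximal inhibitory level for full effect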
Active calls of the source: *; i = inactive; · = not tested or not shown.

SMILES | KCNQ1 inh | KCNK3 block | KCNK9 block | KCNQ1 pot | hERG rescue | KCNK9 inh conf | Kir2-1 spec | HEK293 Tl ctr
Cc1sc2nc(CN3CCN(c4ccc(O)cc4)CC3)[nH]c(=O)c2c1C | i | i | i | i | -4.2 | · | · | ·
C[C@@H](C(=O)Nc1ccc(OC(F)F)c(Cl)c1)N1C(=O)C2CC=CCC2C1=O (stereo partly specified) | · | i | · | · | · | · | · | ·
CCOC(=O)C1CCN(c2ncnc3c2[nH]c2cccc(OC)c23)CC1 | i | i | i | i | -8.6 | · | · | ·
Cc1cc(Cl)ccc1OC(C)C(=O)N1CCCN(C(=O)C(C)Oc2ccc(Cl)cc2C)CC1 (stereo unspecified) | i | i | -15.1* | i | -6.2 | 58.0%* | i | 29.5%*
CCCOc1ccccc1N/C(=N/c1nc(C)cc(C)n1)NC(=O)COc1ccc(OC)cc1 | 10* | i | -26.6* | i | -15.2 | 77.0%* | i | 41.0%*
O=C(c1ccccc1)c1nn(-c2ccccc2)c2nnc(Cc3ccccc3)c(=O)n12 | i | i | i | i | -19.7 | i | i | i
O=C(N/N=C/c1ccccc1)c1ccc(N2CCCC2=O)cc1 | i | i | i | i | -3.9 | · | · | ·
COC(=O)c1sc(-c2ccc(Cl)cc2)cc1NC(=O)CSCC(=O)O | i | i | i | i | -12.8 | i | i | i
COC(=O)/C=C\C(C#N)(C#N)N=Cc1ccc(OC)cc1 | · | i | · | · | · | · | · | ·
CC(=O)OCC1=C(C(=O)O)N2C(=O)C(NC(=O)c3ccc(F)cc3)C2SC1 (stereo unspecified) | i | i | i | i | -4.0 | · | · | ·
CC1CCC(NC(=O)C2CCC(CNS(=O)(=O)c3cccc4cccnc34)CC2)CC1 (stereo unspecified) | i | i | i | i | -15.4 | · | · | ·
CCCNC(=O)C12CCC(C)(c3nc4cc(C)c(C)cc4nc31)C2(C)C (stereo unspecified) | i | i | i | i | -8.4 | i | i | i
COc1ccc(/C=N/n2c(-c3ccccc3)n[nH]c2=S)cc1 | i | i | i | i | -0.6 | · | · | ·
CCCCN(C)C(=O)CSc1nc(NCc2ccc(OC)cc2)c2ccccc2n1 | i | i | i | i | -12.1 | i | i | i
Cc1cccc(C(=O)Nc2sc(-c3ccccc3)cc2C(=O)O)c1 | i | i | i | i | -22.5 | i | i | i
Cc1ccc(C(=O)Nc2cccc(-c3cn4ccccc4n3)c2)cc1 | i | i | i | i | -1.4 | · | · | ·
CCCC(=O)Nc1nnc(S(=O)(=O)N(CC(C)C)c2ccccc2)s1 | i | i | i | i | -3.4 | · | · | ·
COCCOC(=O)C1=C(C)NC(=S)NC1c1ccc(OCC(=O)N2CC(C)OC(C)C2)c(OC)c1 (stereo unspecified) | · | i | · | · | · | · | · | ·
COc1ccc(-c2csc(N(CCCN(C)C)C(=O)c3ccccc3C)n2)cc1 | i | i | i | i | -6.0 | · | · | ·
Cc1ccc(-n2nc(C(=O)c3ccccc3)n3c(=O)c(Cc4ccccc4)nnc23)cc1 | i | i | i | i | -17.5 | · | · | ·
Cc1onc(-c2ccccc2Cl)c1C(=O)Nc1cccc2cccnc12 | 6* | i | -12.7* | i | -9.6 | 47.0%* | i | 45.0%*
O=C(CNc1cccc2ccccc12)N/N=C/c1ccc([N+](=O)[O-])cc1 | i | i | i | i | -5.7 | · | · | ·
COc1ccccc1NC(=S)NC(=O)C(C)(C)C | i | i | i | i | -4.8 | i | i | i
COc1ccc(CCN2CC(C(=O)OCC(=O)N(C)CC(=O)Nc3ccccc3Cl)CC2=O)cc1OC (stereo unspecified) | · | i | · | · | · | · | · | ·
C=C(C)Cn1c(=O)c2c(nc3n2CC(C)CN3Cc2ccccc2)n(C)c1=O (stereo unspecified) | i | i | i | i | -3.9 | · | · | ·
SMILES | KCNQ1 inh | KCNK3 block | KCNK9 block | KCNQ1 pot | hERG rescue | KCNK9 inh conf | Kir2-1 spec | HEK293 Tl ctr
CCOC(=O)c1ccccc1NC(=O)COC(=O)C1CC(=O)N(CCc2ccccc2)C1 (stereo unspecified) | i | i | i | i | -13.8 | · | · | ·
CCOC(=O)COc1nc(-c2ccccc2)cc(-c2ccco2)c1C#N | i | i | -8.24* | i | -5.4 | 49.0%* | i | 34.0%*
COc1ccc(NC(=O)NS(=O)(=O)c2ccc(C)cc2)cc1OC | · | i | · | · | · | · | · | ·
O=C(CCC(=O)Nc1ccccc1Cl)NNC(=O)COc1ccc([N+](=O)[O-])cc1 | · | i | · | · | · | · | · | ·
CCCCN1CC(COCc2ccccc2)Oc2cccc(Oc3ccc(F)cc3)c2S1(=O)=O (stereo unspecified) | · | i | · | · | · | · | · | ·
COC(=O)c1ccc(-c2noc(CN(C)CCC3CCCCO3)n2)cc1 (stereo unspecified) | i | i | i | i | -5.1 | i | i | i
Cc1ccc(NC(=S)N2CCC(N(C)CC3CCCO3)CC2)cc1 (stereo unspecified) | i | i | i | i | -12.7 | · | · | ·
C#CCNC(=O)C(C)c1ncc(C(F)(F)F)cc1Cl (stereo unspecified) | i | i | i | i | -5.7 | · | · | ·
CCN(CC)S(=O)(=O)c1cccc(-c2nnc(SCCCC(=O)c3ccccc3)o2)c1 | i | i | i | i | -18.8 | i | i | i
O=C(Cc1cccc2ccccc12)NN1C(=O)CSC1=S | i | i | i | i | -5.8 | · | · | ·
Cc1cc(C)c(S(=O)(=O)N2CCN(C(=O)c3cc4ccccc4oc3=O)CC2)c(C)c1 | · | i | · | · | · | · | · | ·
CCOC(=O)c1c(-c2cccs2)csc1NC(=O)COC(=O)c1c(C)noc1C | i | -8.9* | i | i | -17.0 | i | i | i
CCOC(=O)CSc1nc(C)nc2c1sc1nc(C)c(C(C)=O)c(-c3ccc(OC)cc3)c12 | i | i | -11.3* | i | -4.7 | 48.5%* | i | 46.5%*
S=C(NCc1cccs1)Nc1cccc(Cl)c1 | i | i | i | i | -11.4 | · | · | ·
CC1CCN(Cc2c(C(=O)N/N=C/c3ccc(C(C)(C)C)cc3)nnn2-c2nonc2N)CC1 | i | i | i | i | -8.9 | i | i | i
